OXTR potentiate – human OXTR potentiators, primary screen, fluorescence, CHO-OTR cells, Fluo-8 calcium; Oxytocin receptor (Homo sapiens), P30559; Fluo-8 calcium fluorescence, potentiator mode; 0% = oxytocin EC15, 100% = EC100; activation, % at 3 µM; 320,000 compounds, 0.061% hits; AID 2445, 2010;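 active means activation above that plate's cutoff, the mean activation of tested compounds plus 3 SD, cut at about 6.6% in these data, passing the limit was not always enough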;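 further: 100% uses oxytocin at 75 nM as the full agonist control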
Target sequence (P30559 whole entry, looked up): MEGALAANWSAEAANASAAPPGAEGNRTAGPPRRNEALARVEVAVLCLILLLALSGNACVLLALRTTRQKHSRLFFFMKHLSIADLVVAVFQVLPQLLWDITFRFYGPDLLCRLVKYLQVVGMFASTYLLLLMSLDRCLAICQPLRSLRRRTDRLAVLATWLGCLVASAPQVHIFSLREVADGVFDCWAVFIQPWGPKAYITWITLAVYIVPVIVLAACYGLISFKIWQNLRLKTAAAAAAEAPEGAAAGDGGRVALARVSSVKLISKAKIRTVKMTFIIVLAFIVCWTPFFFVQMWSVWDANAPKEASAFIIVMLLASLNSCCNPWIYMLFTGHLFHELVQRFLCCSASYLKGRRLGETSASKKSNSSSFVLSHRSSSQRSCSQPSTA
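Measured by – Fluo-8 calcium dye fluorescence · Test system – human OTR in CHO cells · Dosing – one concentration, 3.0 µM compound · Controls – EC15 oxytocin alone as 0%, 75 nM oxytocin as 100% · Evaluation – normalized max/min fluorescence ratio, % activation · Timing – 6 min pre-incubation, 100 s read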
OXTR agonist – human OXTR agonists, primary screen, fluorescence, CHO-OTR cells, Fluo-8 calcium; Fluo-8 calcium fluorescence; normalized: DMSO 0%, oxytocin 100%; Oxytocin receptor (Homo sapiens), P30559; activation, % at 3 µM; AID 2435, 2010; 320,000 compounds, 0.32% hits;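 active means activation above the mean of all tested compounds plus 3 SD, cutoff set per screening run, cut at about 20% in these data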;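 further: peak over basal fluorescence ratio from a 100 s FLIPR kinetic read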
TAAR1 antagonist – human TAAR1 antagonists, primary screen, Fluo-8 calcium fluorescence, CHO RD-HGA16 cells | Trace amine-associated receptor 1 (Homo sapiens), Q96RJ0 | antagonist | inhibition, % at 3 µM | 360,000 compounds, 1.5% hits | AID 624466, 2012;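 active means inhibition above a per-plate cutoff, the mean inhibition of test compounds on that plate plus 3 SD, cut at about 49% in these data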;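 further: 0% = DMSO plus EC80 beta-PEA response and 100% = DMSO alone without agonist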
Target sequence (Q96RJ0 whole entry, looked up): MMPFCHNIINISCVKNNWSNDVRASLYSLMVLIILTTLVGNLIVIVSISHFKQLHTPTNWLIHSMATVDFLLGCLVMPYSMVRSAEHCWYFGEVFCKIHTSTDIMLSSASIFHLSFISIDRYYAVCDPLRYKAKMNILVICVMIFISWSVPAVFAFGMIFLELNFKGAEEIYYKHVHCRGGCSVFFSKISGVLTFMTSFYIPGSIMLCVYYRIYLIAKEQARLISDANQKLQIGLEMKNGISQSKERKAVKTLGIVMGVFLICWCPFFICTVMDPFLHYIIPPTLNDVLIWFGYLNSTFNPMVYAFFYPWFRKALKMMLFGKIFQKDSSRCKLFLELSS
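System: CHO RD-HGA16 cells bearing hTAAR1. Reagent: EC80 β-phenethylamine stimulus. Schedule: seeding 17-24 h prior, 75-min 37 °C, 30-min RT dye loading. Signal: Fluo-8 intracellular calcium dye fluorescence, real-time kinetic reads. Read-out: % inhibition from peak post-agonist over basal fluorescence ratio. Benchmarks: vehicle wells and EC80 agonist wells. Replicates: n of 1.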
V1R ag counter – agonists of human V1a receptor, primary screen, counter-screen for OXTR agonist project, fluorescence, CHO-V1R cells; activation, % at 3 µM; Vasopressin V1a receptor (Homo sapiens), P37288; 320,000 compounds, 0.25% hits; Fluo-8 calcium fluorescence, agonist mode; 0% DMSO, 100% 3 nM vasopressin;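 active means activation above the mean activation of all tested compounds plus 3 SD, per screening run, cut at about 20% in these data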;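 further: signal is peak over basal fluorescence ratio across a 100 second FLIPR read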
TAAR1 ag – human TAAR1 agonists, primary screen, Fluo-8 calcium fluorescence, CHO RD-HGA16 cells; Trace amine-associated receptor 1 (Homo sapiens), Q96RJ0; vehicle wells 0%, saturating PEA agonist 100%; activation, % at 3 µM; 360,000 compounds, 0.99% hits; AID 624467, 2012;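 active means activation above the mean activation of all test compounds in the run plus 3 SD, cut at about 38% in these data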
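Signal – calcium-sensitive Fluo-8 signal, excitation 470-495, emission 515-575 nm · System – RD-HGA16 (CHO) cells co-expressing Gα16 and hTAAR1 · Incubation – 17-24 h seeding, 75 min 37 °C dye, 30 min RT · Compound dosing – 3 µM single concentration · Repeats – no replicates (n 1)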
TAAR1 ag confirm – human TAAR1 agonists, retest of hits, confirmation, Fluo-8 calcium fluorescence, CHO RD-HGA16 cells; shares compounds with TAAR1 ag; scaled: DMSO 0%, maximal phenethylamine 100%; activation, % at 3 µM; 2,400 compounds, 82% hits; AID 651783, 2012;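 active means activation above a cutoff set at the run's mean compound activation plus 3 SD, cut at about 39% in these data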
Ga16 nonsel ag – nonselective calcium mobilization agonists, CHO-Ga16 cells, counter-screen for hTAAR1 agonist project, cell-based, fluorescence, CHO-Ga16 parental line. Fluo-8 calcium fluorescence; normalized to maximal ATP response, DMSO zero. AID 651787, 2012. 2,400 compounds, 50% hits. shares compounds with TAAR1 ag. activation, % at 3 µM;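 active means activation above the run cutoff, the mean activation over all tested wells plus 3 SD, cut at about 12% in these data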;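 further: 0% = DMSO wells and 100% = maximal ATP response on the peak over basal ratio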
TAAR1 desensitize – TAAR1 desensitization by agonist hits, confirmation, counter-screen for TAAR1 agonist project, cell-based, fluorescence, tachyphylaxis. shares compounds with TAAR1 ag. CHO RD-HGA16 hTAAR1, Fluo-8 calcium, beta-PEA response inhibition. inhibition, % at 3 µM. 2,400 compounds, 46% hits;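 active means inhibition above the run cutoff, the mean inhibition of all test compounds plus 3 SD, cut at about 49% in these data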;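 further: beta-PEA stimulus applied at its EC80; loss of beta-PEA calcium signal after compound pretreatment read as receptor desensitization; 0% = DMSO with beta-PEA at EC80 and 100% = DMSO alone without agonist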
Ga16 antag count – inhibition of ATP-evoked calcium response in CHO-Ga16 cells, counter-screen for TAAR1 agonist project, cell-based, fluorescence | 2,400 compounds, 39% hits | AID 651952, 2012 | shares compounds with TAAR1 ag | CHO-Ga16 ATP-induced calcium, Fluo-8 fluorescence | inhibition, % at 3 µM;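 active means inhibition above the plate's mean compound inhibition plus 3 SD, computed per plate, cut at about 22% in these data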;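 further: 0% = EC80 ATP with DMSO and 100% = DMSO wells without ATP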
Active calls of the source: *; . = not tested or not shown. This is a sample that favours compounds with a hit; in the whole collection about 2.3% have one here.

SMILES	OXTR potentiate	OXTR agonist	TAAR1 antagonist	V1R ag counter	TAAR1 ag	TAAR1 ag confirm	Ga16 nonsel ag	TAAR1 desensitize	Ga16 antag count
CCC(=O)Nc1c2c(nn1-c1ccc(F)cc1)CS(=O)(=O)C2	0	-1	-18	-1	5	.	.	.	.
NC(COCc1ccccc1)c1csc(Nc2cc(Oc3ccccc3)ncn2)n1 (stereo unspecified)	.	.	29	.	24	.	.	.	.
CCN(CC)c1ccc2cc(C(C)=O)c(=O)oc2c1	-17	12	4	14	16	.	.	.	.
Cc1ccc(-c2cc(C(=O)Nc3ccncc3)c3ccccc3n2)cc1	-6	-1	6	0	2	.	.	.	.
CCOc1ccc(-c2c(C(=O)N/N=C/c3ccc(C)cc3)nnn2-c2nonc2N)cc1	9	16	34	15	122*	118*	73*	76*	48*
COCCOC(=O)c1c(C)nc(SCC(=O)Nc2ccc(OC)cc2)c(C#N)c1-c1ccco1	-7	0	-6	1	4	.	.	.	.
COc1ccccc1C(=O)Oc1cc(N)n(S(=O)(=O)c2ccc(C)cc2)n1	-9	2	-15	-1	9	.	.	.	.
Cc1ccc(C)c(C(=O)OCC(=O)NC(=O)NCc2ccccc2)c1	.	.	-1	.	12	.	.	.	.
CC(c1ccccc1C(O)(c1ccccc1)c1ccccc1)N(C)C (stereo unspecified)	-21	43*	74*	48*	114*	113*	70*	98*	63*
O=C1Nc2ccccc2/C1=N/c1sc2c(c1C(=O)NCCc1ccccc1)CCCC2	-5	-1	71*	-1	83*	50*	19*	27	22*
C#CCNC(=O)C[C@@H]1C[C@@]2(C(=O)OC)CCCCC=C2N(Cc2ccc3c(c2)OCO3)C1=O	.	.	3	.	3	.	.	.	.
CC(CCc1ccccc1)NC(=O)c1ccc(C(=O)NC(C)CCc2ccccc2)cc1 (stereo unspecified)	-4	1	-1	1	1	.	.	.	.
O=C(CNCC1CCCCC1)Nc1ccc(OC(F)(F)F)cc1	-5	5	41	1	74*	76*	51*	49*	33*
CCCCn1c(Nc2ccccc2)nc2ccccc21	-5	-2	6	-1	45*	3	0	5	7
COc1ccc(OC)c(NS(=O)(=O)c2ccc3c(c2)C(C)(C)C(=O)N3C)c1	-13	0	.	1	.	.	.	.	.
O=C(Nc1ccc2oc(-c3ccncc3)nc2c1)c1ccccc1F	-5	2	13	3	50*	5	20*	-1	14
CCOc1cccc(C2C(C(=O)c3ccc(C)o3)=C(O)C(=O)N2Cc2ccncc2)c1 (stereo unspecified)	-13	-1	-5	0	15	.	.	.	.
CC1(c2ccc(OC(F)F)cc2)NC(=O)N(CC(=O)c2ccc3c(c2)OCO3)C1=O (stereo unspecified)	-22	41*	96*	39*	136*	118*	81*	102*	49*
O=C(COc1cccc2cccnc12)N1CCc2ccccc2C1	-6	-1	5	0	52*	21	3	11	16
NC(=S)NNC(=O)C12CC3CC(CC(C3)C1)C2	-17	34*	80*	23*	140*	136*	108*	102*	94*
COc1ccc(CC(N)c2csc(Nc3cccc(OC)n3)n2)cc1 (stereo unspecified)	.	.	26	.	61*	71*	30*	35	29*
CC(C)(C)C(=O)NC(=S)NNC(=O)c1ccc(Cl)cc1Cl	-26	98*	104*	122*	202*	144*	115*	107*	92*
COc1cc(C(c2nnnn2C2CCCC2)N2CCc3ccccc3C2)ccc1O (stereo unspecified)	-14	0	100*	0	85*	91*	0	97*	7
CC(/C=N/n1cnnc1)=C\c1ccccc1	-9	18	-10	4	102*	87*	63*	31	14
Nc1nc(SCC(=O)N2CCc3ccccc3C2)[nH]c(=O)c1-c1ccccc1	0	0	90*	-1	92*	107*	22*	95*	-4
SMILES	OXTR potentiate	OXTR agonist	TAAR1 antagonist	V1R ag counter	TAAR1 ag	TAAR1 ag confirm	Ga16 nonsel ag	TAAR1 desensitize	Ga16 antag count
Cc1noc(C(=O)Nc2cccc(O)c2)c1Cl	3	1	-8	0	3	.	.	.	.
COc1ccc(OCCC(=O)NCCN2CCOCC2)cc1	-22	1	-3	0	8	.	.	.	.
COC[C@H]1CCCN1c1ccc2c(c1)O[C@H](COCc1ccccc1)CN([C@H](C)c1ccccc1)S2(=O)=O	.	.	-11	.	0	.	.	.	.
CCCCCCCCN1C(=O)[C@H](CC(=O)NCc2ccccc2)C[C@@]2(C(=O)OC)CCCCC=C12	.	.	-5	.	-1	.	.	.	.
CSc1nc2c(=S)[nH]c(=S)[nH]c2s1	.	.	-28	.	-1	.	.	.	.
COc1ccc(CN2CCNC(=O)C2CC(=O)NC2Cc3ccccc3C2)c(OC)c1 (stereo unspecified)	-11	-1	-26	0	46*	54*	7	-5	1
CCOC1=C2CN(S(=O)(=O)c3ccc(C)cc3)[C@H](c3ccccc3)C[C@@H]2N(S(C)(=O)=O)[C@H](c2ccccc2)C1	.	.	-42	.	1	.	.	.	.
COC(=O)C1=C(C)N(Cc2cccc(C(F)(F)F)c2)C(=NCc2ccc3c(c2)OCO3)NC1c1ccccc1 (stereo unspecified)	.	.	48	.	43*	47*	14*	31	27*
CC1(c2ccc(OC(F)F)cc2)NC(=O)N(CC(=O)Nc2cccc(F)c2)C1=O (stereo unspecified)	-16	53*	98*	31*	138*	120*	84*	97*	72*

Screening data deposited in PubChem by The Scripps Research Institute Molecular Screening Center.
